Reference: ChEMBL document CHEMBL3525967, “In vitro glucuronidation of the antibacterial triclocarban and its oxidative metabolites” (Drug Metab Dispos, 2012)

Key:
[1] = Drug metabolism in cynomolgus monkey liver microsomes after 30 mins by LC-ESI-MS analysis; assay type: ADME, Macaca fascicularis
In short: (§1)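 2'-OH-TCC at 0.2, 0.5, 1, 2, 3, 5, 10 and 50 µM incubated with liver microsomes (alamethicin, MgCl2, saccharolactone, UDPGA; 37 °C), sampled at 5, 10, 15 and 30 min. Samples ≥5 µM diluted 1:9 in ACN; LC-ESI-MS. KM and vmax fitted from rate vs concentration; intrinsic clearance derived from these; mean and SD of three.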

[2] = Intrinsic clearance in cynomolgus monkey liver microsomes after 30 mins by LC-ESI-MS analysis; assay type: ADME, Macaca fascicularis; conditions: 0.5 h; in short: as §1
Liver microsome [3] = test: Drug metabolism in Sprague-Dawley rat liver microsomes assessed as retention time at 10 uM by LC-UV-MS method in presence of UDPGA; assay type: ADME
[4] = Drug excretion in human urine; assay type: ADME; conditions: read-out: Drug excretion
Liver microsome [5] = test: Drug metabolism in human liver microsomes assessed as N'-glucuronide-triclocarban formation incubated for 5 mins prior to UDPGA addition measured after 30 mins by LC-UV-ESI-MS/MS analysis; assay type: ADME; conditions: 0.5 h
In short: (§2)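 Pooled human kidney or liver microsomes (liver: 25 mixed-gender donors), 5 µg protein, in 200 µL 100 mM potassium phosphate pH 7.4. Alamethicin pre-treated on ice 15 min. Final 10 µM TCC (2% DMSO), with 10 mM MgCl2 and 10 mM saccharolactone, preincubated 5 min at 37 °C. Started with UDPGA (20 mM stock). Sampled at 5, 10, 15 and 30 min into ACN containing 1 µM DCC internal standard.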

[6] = Drug metabolism in cynomolgus monkey liver microsomes assessed as N'-glucuronide-triclocarban formation incubated for 5 mins prior to UDPGA addition measured after 30 mins by LC-UV-ESI-MS/MS analysis; assay type: ADME, Macaca fascicularis; conditions: 0.5 h
In short: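 TCC was incubated at 10 µM (2% DMSO) in 100 mM phosphate pH 7.4 with alamethicin-treated microsomes or Supersomes, 10 mM MgCl2 and 10 mM saccharolactone. After 5 min pre-incubation at 37 °C, UDPGA was added to start the reaction. Protein was raised up to 2 mg/mL. Samples were quenched in ACN with 1 µM DCC internal standard, centrifuged, and N-glucuronides detected by LC-ESI-MS/MS in SRM mode.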

[7] = target: T1, UDP-glucuronosyltransferase 1A3 (Homo sapiens, UniProt P35503); test: Drug metabolism assessed as human UGT1A3-mediated N-glucuronide-triclocarban formation expressed in baculovirus infected insect sf9 cells incubated for 5 mins prior to UDPGA addition measured after 5 to 30 mins by LC-UV analysis; assay type: ADME
T1 sequence (P35503 whole entry): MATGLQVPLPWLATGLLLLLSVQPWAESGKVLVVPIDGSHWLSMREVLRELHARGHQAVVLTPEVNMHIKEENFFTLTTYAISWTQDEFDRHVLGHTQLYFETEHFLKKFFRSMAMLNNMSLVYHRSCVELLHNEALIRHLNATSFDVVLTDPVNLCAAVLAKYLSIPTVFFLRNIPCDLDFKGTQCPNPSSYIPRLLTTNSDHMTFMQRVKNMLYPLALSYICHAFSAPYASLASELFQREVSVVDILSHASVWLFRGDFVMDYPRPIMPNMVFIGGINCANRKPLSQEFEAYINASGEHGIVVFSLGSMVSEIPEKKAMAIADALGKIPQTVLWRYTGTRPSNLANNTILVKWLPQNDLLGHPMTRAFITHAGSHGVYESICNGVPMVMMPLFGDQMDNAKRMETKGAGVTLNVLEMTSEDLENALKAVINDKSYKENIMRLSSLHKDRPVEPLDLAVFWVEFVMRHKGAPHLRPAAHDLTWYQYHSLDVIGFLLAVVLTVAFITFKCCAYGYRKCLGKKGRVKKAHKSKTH
In short: (§3)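 Microsomes or UGT Supersomes (5 µg protein) were held 15 min on ice with alamethicin in 100 mM potassium phosphate pH 7.4. TCC was added at 10 µM (2% DMSO) with 10 mM MgCl2 and 10 mM saccharolactone, pre-warmed 5 min at 37 °C, then started with UDPGA. Samples at 5, 10, 15 and 30 min were quenched in ACN. Product was read by LC-UV at 265 nm; rate came from regression over time, three incubations.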

[8] = target: T2, UDP-glucuronosyltransferase 2B7 (Homo sapiens, UniProt P16662); test: Drug metabolism assessed as human UGT2B7-mediated N-glucuronide-triclocarban formation expressed in baculovirus infected insect sf9 cells incubated for 5 mins prior to UDPGA addition measured after 5 to 30 mins by LC-UV analysis; assay type: ADME; in short: as §3
T2 sequence (P16662 whole entry): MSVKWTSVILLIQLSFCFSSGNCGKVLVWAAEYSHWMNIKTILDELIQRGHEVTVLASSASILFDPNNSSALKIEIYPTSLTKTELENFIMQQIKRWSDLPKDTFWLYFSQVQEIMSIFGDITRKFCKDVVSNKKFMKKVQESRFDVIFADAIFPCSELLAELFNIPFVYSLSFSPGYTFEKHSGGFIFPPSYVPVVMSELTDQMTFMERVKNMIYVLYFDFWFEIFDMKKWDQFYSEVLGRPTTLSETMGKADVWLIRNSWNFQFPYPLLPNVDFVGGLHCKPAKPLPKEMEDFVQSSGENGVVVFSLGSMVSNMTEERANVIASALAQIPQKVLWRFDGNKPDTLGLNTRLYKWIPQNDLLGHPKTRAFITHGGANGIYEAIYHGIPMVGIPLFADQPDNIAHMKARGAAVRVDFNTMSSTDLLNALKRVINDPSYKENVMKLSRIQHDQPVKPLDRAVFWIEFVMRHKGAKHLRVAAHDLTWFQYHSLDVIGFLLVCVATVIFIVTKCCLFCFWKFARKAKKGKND

Liver microsome [9] = test: Drug metabolism in human liver microsomes assessed as N'-glucuronide-triclocarban formation incubated for 5 mins prior to UDPGA addition measured after 5 to 30 mins by LC-UV analysis; assay type: ADME; in short: as §2
[10] = Drug metabolism in cynomolgus monkey liver microsomes assessed as N'-glucuronide-triclocarban formation incubated for 5 mins prior to UDPGA addition measured after 5 to 30 mins by LC-UV analysis; assay type: ADME, Macaca fascicularis; in short: as §3
[11] = Drug excretion in Sprague-Dawley rat urine assessed as N-glucuronide-triclocarban formation at 1 mg/kg, po by LC-MS analysis; assay type: ADME, organism-based; design: dose 1 mg/kg, route oral; conditions: in vivo
[12] = Drug excretion in Sprague-Dawley rat urine assessed as N'-glucuronide-triclocarban formation at 1 mg/kg, po by LC-MS analysis; assay type: ADME, organism-based; design: dose 1 mg/kg, route oral; conditions: in vivo

O=C(Nc1ccc(Cl)c(Cl)c1)Nc1ccc(Cl)cc1O showed a Km at 0.5 h ([1]; liver microsomes) of 1.4 µM, a Vmax ([1]; microsomes, 0.5 h) of 26.7 nmol/min/mg and a CLH [2] of 19100 µL/min/mg.

Work on O=C(Nc1ccc(Cl)c(O)c1)Nc1ccc(Cl)c(Cl)c1 yielded a Retention_time (Liver microsome [3]) of 2.26 min.

In the case of O=C(Nc1ccc(Cl)cc1)Nc1ccc(Cl)c(Cl)c1 [TRICLOCARBAN], the dose excreted [4] is reported as 25%, the Drug metabolism (Liver microsome [5]) is reported as “metabolite_detected” and the Drug metabolism [6] is reported as “metabolite_detected”. The Drug metabolism [7] was “metabolite_not_detected”, the Drug metabolism [8] was “metabolite_not_detected” and the Drug metabolism (Liver microsome [9]) was “metabolite_not_detected”. For the same compound, the Drug metabolism [10] was “metabolite_not_detected”, the Drug excretion [11] was “metabolite_not_detected” and the Drug excretion [12] was “metabolite_not_detected”.
